SENP8 block-1 = SENP8 (human) protease inhibition; recombinant SENP8, Nedd8 substrate fluorescence; 0.64% of 360,000 active; AID 602440; inhibition, % at 20 µM; Q96LD8; in the data active means inhibition mostly above about 40%, no sharp cut-off; inactive means mostly below about 27%
Target sequence (Q96LD8 whole entry, looked up): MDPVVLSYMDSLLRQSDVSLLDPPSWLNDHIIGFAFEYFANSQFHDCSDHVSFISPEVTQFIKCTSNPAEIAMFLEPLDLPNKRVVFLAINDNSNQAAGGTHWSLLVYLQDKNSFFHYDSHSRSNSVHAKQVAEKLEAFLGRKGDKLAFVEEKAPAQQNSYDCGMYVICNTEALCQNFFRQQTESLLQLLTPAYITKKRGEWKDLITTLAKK
SENP8 block-2 = blocks the human protease SENP8; purified SENP8, Z-RLRGG-aminoluciferin cleavage, luminescence; 1.2% of 330,000 active; Q96LD8; inhibition, % at 10 µM; AID 2540; in the data active means inhibition above about 50%
SENP6 inh = blocks the human protease SENP6. Q9GZR1. Recombinant SENP6 catalytic domain, aminoluciferin luminescence. inhibition, % at 10 µM. 1.8% of 330,000 active. AID 2599;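 active means inhibition above about 50% at the single tested dose, limit read from the data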
SENP7 inh = inhibitors of human SENP7 protease; Q9BQF6; recombinant SENP7, Z-RLRGG-aminoluciferin luminescence, 40 min; inhibition, % at 5 µM; 1.5% of 330,000 active; AID 434973;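 active means inhibition above about 50% at the single test dose, limit read from the data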
SENP1 FRET inh = SENP1 (human) catalytic domain inhibition. 0.21% of 360,000 active. AID 624204. recombinant SENP1 catalytic domain, CyPet-SUMO1-YPet FRET cleavage. inhibition, % at 10 µM;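 active means inhibition at least 30% at 10 µM, raw YFP signal under a set limit, fluorescence ratio 0.5 to 1.5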
Target sequence (Q9P0U3 419-644 limits assumed): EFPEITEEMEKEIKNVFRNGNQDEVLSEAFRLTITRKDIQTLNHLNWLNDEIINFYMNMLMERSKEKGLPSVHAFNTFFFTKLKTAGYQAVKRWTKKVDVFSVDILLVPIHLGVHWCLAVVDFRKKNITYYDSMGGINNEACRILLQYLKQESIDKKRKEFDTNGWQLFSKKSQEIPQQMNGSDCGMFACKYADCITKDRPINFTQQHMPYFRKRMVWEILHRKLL
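Assay system: hSENP1 catalytic domain, recombinant. Amount: SENP1 enzyme, 20 pM final. Schedule: 50 min reaction, RT, dark. Technique: FRET, CFP and YFP emission. Control set: no-enzyme wells low, DMSO-plus-enzyme wells high control.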
SENP8 confirm = human SENP8 inhibition, confirmed | 40% of 6,200 active | inhibition, % at 12.5 µM | Recombinant SENP8, Z-RLRGG-aminoluciferin luminescence, 60 min | shares compounds with SENP7 inh;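 active means mean inhibition across replicates above about 50%, limit read from the data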
SENP6 confirm = confirmation of human SENP6 protease inhibitors; shares compounds with SENP7 inh; recombinant SENP6, Z-RLRGG-aminoluciferin luminescence; inhibition, % at 12.5 µM; 58% of 6,200 active
SENP7 conf = confirmation of human SENP7 protease inhibitors; shares compounds with SENP7 inh; recombinant SENP7, Z-RLRGG-aminoluciferin luminescence, 40 min; inhibition, % at 12.5 µM; 69% of 6,200 active; AID 488917
Casp3 SENP sel = inhibits human caspase-3 in SENP selectivity test; shares compounds with SENP7 inh; purified caspase-3, Z-DEVD-aminoluciferin luminescence, 60 min; inhibition, % at 12.5 µM; 60% of 6,200 active;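 active means mean inhibition above about 50%, limit read from the data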
Target sequence (P42574 28-227 limits assumed): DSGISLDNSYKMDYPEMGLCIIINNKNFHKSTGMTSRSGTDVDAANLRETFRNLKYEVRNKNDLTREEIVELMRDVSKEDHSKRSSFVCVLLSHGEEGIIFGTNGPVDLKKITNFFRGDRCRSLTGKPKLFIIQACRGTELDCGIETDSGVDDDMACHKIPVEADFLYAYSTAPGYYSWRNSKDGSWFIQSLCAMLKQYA
SENP luc ctr = counter-screen for SENP inhibitors: luminescence interference | shares compounds with SENP7 inh | Pre-incubated SENP8/Z-RLRGG-aminoluciferin, luciferase luminescence interference | inhibition, % at 12.5 µM | 39% of 6,200 active;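 active means mean inhibition above about 50% when retested at one dose, limit read from the data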
A number is an active result; 0 = inactive; - = no result given. Hits are enriched below; roughly 2.5% of the tested compounds scored in any of these assays.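 How the source made its calls, unless noted: active means mean inhibition above about 50% in the one-dose retest (limit read from the data); inactive means the rest.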

SMILES	SENP8 block-1	SENP8 block-2	SENP6 inh	SENP7 inh	SENP1 FRET inh	SENP8 confirm	SENP6 confirm	SENP7 conf	Casp3 SENP sel	SENP luc ctr
O=C(Nc1ccc2c(c1)CCC2)Nc1ccccc1F	0	92	96	99	0	69	95	102	92	76
Cc1cccc(NS(=O)(=O)c2ccc(C(=O)N3CCN(c4ccccc4O)CC3)cc2)c1C	0	0	0	0	0	-	-	-	-	-
O=C(O)CN1C(=O)/C(=C\c2ccc(OC(=O)c3ccco3)cc2)SC1=S	0	59	71	0	39	66	62	79	83	69
O=C(N=Nc1c(O)[nH]c2ccccc12)c1ccc(CN2CCOCC2)cc1	0	0	0	0	0	-	-	-	-	-
O=C(O)c1cc(N/N=C/c2ccc3c(c2)OCCO3)ccc1Cl	0	-	-	-	0	-	-	-	-	-
Cc1cc(C(=O)N/N=C/C(Cl)=C/c2ccccc2)c(C)o1	0	0	0	53	0	0	0	75	0	0
O=C(CC1C(=O)NCCN1Cc1ccccc1)NC1CCCCC1 (centres undefined)	0	-	-	-	0	-	-	-	-	-
COc1ccc(C(=O)Nc2ccccc2C(=O)Nc2cc(C)ccn2)cc1	0	58	64	0	0	0	0	0	0	0
[O-]C1=N/[N+](=C/c2ccccc2)CC1	0	0	0	0	0	-	-	-	-	-
CSc1nc(C)cc(SCC(=O)N/N=C/c2ccccc2)n1	0	0	0	0	0	-	-	-	-	-
O=c1c2ccccc2cnn1-c1ccc(Cl)cc1	0	0	59	57	0	0	62	73	79	0
COc1cccc(NC(=O)COC(=O)c2sccc2C)c1	0	0	0	0	0	-	-	-	-	-
O=C(Nc1cccc(Cl)c1)C1COc2ccccc2O1 (centres undefined)	0	0	0	0	0	-	-	-	-	-
Nc1cccc2c1C(=O)N(CCOc1ccccc1F)C2=O	0	72.9	83.1	73.0	0	79.2	79.8	95.2	78.7	82.9
C=CCN1C=C/C(=C\C=C(C#N)C#N)c2ccccc21	0	0	0	0	0	-	-	-	-	-
O=C(Nc1ccc(N2CCOCC2)cc1)c1cn2ccccc2n1	0	84.5	95.5	92.6	0	85.8	86.5	98.5	94.9	0
C[C@]12CC[C@H](OC(=O)CCC(=O)O)CC1=CCC1C2CC[C@@]2(C)C1CC[C@@H]2N (some centres undefined)	0	0	0	0	0	-	-	-	-	-
CC(=O)Nc1ccc(-c2ccnc3c2CC(C)(C(=O)NCc2cccc(Cl)c2)O3)cc1 (centres undefined)	0	-	-	-	0	-	-	-	-	-
CCOc1ccc(CCN2C(=S)N([C@@H](CC(C)C)CN3CCC[C@@H]3CN3C(=S)NC[C@@H]3Cc3ccccc3)C[C@@H]2Cc2ccc(O)cc2)cc1	0	-	-	-	0	-	-	-	-	-
O=C(Nc1ccc(Cl)cc1)Nc1cccc2nsnc12	0	90.6	91.7	94.0	0	0	91.4	88.1	81.7	0
CCCOc1ccc(F)cc1-c1cc(C(=O)NCc2cccc(Cl)c2)[nH]n1	0	-	-	-	0	-	-	-	-	-
CCOC(=O)c1sc(=NC(=O)c2cccs2)n(C)c1C	0	0	0	54.6	0	0	0	0	0	0
CCC(C)(C)NC(=O)c1ccc2c(c1)N(CC(=O)NC1CCCC1)C(=O)C(C)(C)O2	0	0	0	0	0	-	-	-	-	-
O=C(/C=C/Nc1ccc(Br)cc1F)c1ccccc1	0	94	94	100	0	0	0	0	65	0
C/C=C1\NC(=O)[C@H](CC(N)=O)N(C)C(=O)C([C@@H](C)O)NC(=O)C(CCCc2ccc(OC)cc2)NC(=O)[C@H](C(C)C)NC(=O)/C(=C\C)NC(=O)[C@H](O)[C@@H](C[C@@H](O)CCCCCCC)NC(=O)[C@H](C)NC(=O)CN(C)C(=O)[C@H](CCC(N)=O)NC1=O (some centres undefined)	0	-	-	-	0	-	-	-	-	-
SMILES	SENP8 block-1	SENP8 block-2	SENP6 inh	SENP7 inh	SENP1 FRET inh	SENP8 confirm	SENP6 confirm	SENP7 conf	Casp3 SENP sel	SENP luc ctr
CC1Cc2ccccc2N1C(=O)COC(=O)/C=C/c1ccc(F)cc1 (centres undefined)	0	0	0	0	0	-	-	-	-	-
Cc1ccc(-c2nc3ncccn3c2Nc2ccc3c(c2)OCCO3)cc1	0	0	0	0	0	-	-	-	-	-
O=C(/C=C/c1ccccc1Cl)Nc1ccccc1	0	96.1	97.4	98.5	0	0	99.2	102.7	94.4	95.1
O=C1NC2=C(C(=O)CCC2)C(c2ccc3ncccc3c2)N1 (centres undefined)	0	0	0	72	0	0	0	0	0	0
O=C(CN1CCN(C(=O)C2CCN(C(=O)/C=C/c3ccccc3)CC2)CC1)Nc1ccc(F)cc1	0	-	-	-	0	-	-	-	-	-
O=C(CCCc1ccccc1)Nc1cccc(C(=O)O)c1	0	81.9	88.8	92.8	0	92.7	92.6	100.0	0	92.0
Oc1ccccc1-c1cc(-c2ccccc2)n[nH]1	0	92.8	94.8	93.5	0	95.3	95.5	100.8	74.3	89.4
Cc1cccc(Oc2cc([N+](=O)[O-])cc3c2C(=O)Nc2ccccc2O3)c1	0	0	0	0	0	-	-	-	-	-
Clc1ccc(COn2c(-c3ccc(Cl)cc3)nc3ccccc32)cc1	0	0	0	0	0	-	-	-	-	-
Cc1ccc2nc(C)c3c(c2c1)SCC3	0	0	0	0	0	-	-	-	-	-
O=C1NC(=S)S/C1=C\c1ccc2ccccc2c1	0	88	90	0	0	0	50	0	0	0
O=c1cc(-c2ccccc2)[nH]c2nc3ccccc3n12	0	88	88	98	0	0	64	64	72	0
C1=CC2=NC34CCCCC3CC3=C(CCCC3)N4C2=CC1=NC1CCCCC1 (centres undefined)	0	0	51	0	0	0	0	0	0	0
Cc1ccc(C(=O)/C=C/Nc2cccc(O)c2)cc1	0	88	93	0	0	0	93	100	77	78
O=C(CNc1ccc2ccccc2c1)N/N=C/c1ccc([N+](=O)[O-])o1	0	0	54	0	0	0	0	0	0	0
Cc1ccc(NNC(=O)c2cc(C(C)(C)C)nn2Cc2ccccc2)cc1	0	0	0	0	0	-	-	-	-	-
Cc1ccc(-c2nc3ccc([N+](=O)[O-])cc3[nH]2)cc1	0	66	76	73	0	0	77	96	64	0
O=C(O)c1ccc(N2Cc3ccccc3C2)cc1O	0	65	70	0	0	0	71	89	90	75
CCOn1c(SCC)nc2ccccc2c1=O	0	0	0	0	0	-	-	-	-	-
O=C(CCc1ccccc1)NC(=S)Nc1cccc(C(=O)O)c1	0	0	0	0	0	-	-	-	-	-
O=C1/C(=C/c2ccc(O)cc2)COc2ccccc21	0	83.1	94.8	93.4	0	93.9	89.7	94.0	65.7	88.7
O=C(O)c1ccc2cc(-c3ccccc3)[nH]c2c1	0	97	95	100	0	0	101	104	0	50
Cc1cc(C)c(C#N)c(N2CCCC(C(N)=O)C2)n1 (centres undefined)	0	0	0	0	0	-	-	-	-	-
COc1ccc(-n2ccnc2SCC(=O)NCc2ccco2)c(OC)c1	0	0	0	0	0	-	-	-	-	-

Source: PubChem (Sanford-Burnham Center for Chemical Genomics)
